Key:
[1] = Selectivity index, ratio of IC50 for human HepG2 cells to IC50 for Entamoeba histolytica HM1:IMSS
in vitro [2] = conditions: human, HepG2 cells
[3] = Cytotoxicity against human HepG2 cells assessed as cell viability at 50 to 100 uM after 48 hrs by MTT assay
Entamoeba histolytica = experiment: Antiamoebic activity against Entamoeba histolytica HM1:IMSS after 72 hrs by microdilution method; format: functional, organism-based; conditions: HM-1:IMSS
in vitro [4] = conditions: human, HepG2 cells; remark: listed apart in the source
HepG2 = experiment: Cytotoxicity against human HepG2 cells after 48 hrs by MTT assay; conditions: HepG2, 48 h
[5] = Cytotoxicity against human HepG2 cells assessed as cell viability at 100 uM after 48 hrs by MTT assay; format: cell-based; conditions: read-out: Activity
Method in brief: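 HepG2 grown in DMEM, 10% heat-inactivated FBS, antibiotics, 37 °C, 5% CO2; 1.2 × 10^4 cells/well pre-grown 48 h, then exposed to compounds (3.13–100 µM; DMSO stocks diluted in medium) for 48 h at 37 °C; MTT read-out at 570 nm, reference 655 nm; viability as % of untreated control; triplicate, repeated thrice.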

O=C(/C=C/c1ccc([N+](=O)[O-])cc1)c1ccccc1
Ratio IC50 [1]: 10.74
viability at 48 h, 25 µM (in vitro [2]): 72%
viability at 48 h, 100 µM [3]: 40%
IC50 (Entamoeba histolytica): 6.02 µM
viability at 48 h, 3.13 µM (in vitro [4]): 95%
IC50 (HepG2): 64.7 µM

Cc1ccc(C(=O)/C=C/c2ccc(Cl)cc2)cc1
Ratio IC50 [1]: 14.21
viability at 48 h, 25 µM (in vitro [2]): 72%
viability at 48 h, 100 µM [3]: 40%
IC50 (Entamoeba histolytica): 5.22 µM
viability at 48 h, 3.13 µM (in vitro [4]): 95%
IC50 (HepG2): 74.2 µM

Cc1ccc(C(=O)/C=C/c2ccc([N+](=O)[O-])cc2)cc1
Ratio IC50 [1]: 16.85
viability at 48 h, 25 µM (in vitro [2]): 72%
viability at 48 h, 100 µM [3]: 40%
IC50 (Entamoeba histolytica): 5.08 µM
viability at 48 h, 3.13 µM (in vitro [4]): 95%
IC50 (HepG2): 85.6 µM

COc1ccc(-c2nnnn2CC(=O)N2N=C(c3ccccc3)CC2c2ccccc2)cc1 (configuration not stated)
Ratio IC50 [1]: 16.03
viability at 48 h, 25 µM (in vitro [2]): 72%
viability at 48 h, 100 µM [3]: 40%
IC50 (Entamoeba histolytica): 5.32 µM
viability at 48 h, 3.13 µM (in vitro [4]): 95%
IC50 (HepG2): 85.3 µM

COc1ccc(-c2nnnn2CC(=O)N2N=C(c3ccccc3)CC2c2ccc(Cl)cc2)cc1 (configuration not stated)
Ratio IC50 [1]: 26.62
viability at 48 h, 25 µM (in vitro [2]): 72%
viability at 48 h, 100 µM [3]: 40%
IC50 (Entamoeba histolytica): 3.02 µM
viability at 48 h, 3.13 µM (in vitro [4]): 95%
IC50 (HepG2): 80.4 µM

COc1ccc(-c2nnnn2CC(=O)N2N=C(c3ccccc3)CC2c2ccc(C)cc2)cc1 (configuration not stated)
Ratio IC50 [1]: >78.12
viability at 48 h, 100 µM [5]: ≥ 68%
IC50 (Entamoeba histolytica): 1.28 µM
IC50 (HepG2): > 100 µM

COc1ccc(-c2nnnn2CC(=O)N2N=C(c3ccccc3)CC2c2ccc(OC)cc2)cc1 (configuration not stated)
Ratio IC50 [1]: >86.2
viability at 48 h, 100 µM [5]: ≥ 68%
IC50 (Entamoeba histolytica): 1.16 µM
IC50 (HepG2): > 100 µM

COc1ccc(-c2nnnn2CC(=O)N2N=C(c3ccccc3)CC2c2ccc([N+](=O)[O-])cc2)cc1 (configuration not stated)
Ratio IC50 [1]: 21.68
viability at 48 h, 25 µM (in vitro [2]): 72%
viability at 48 h, 100 µM [3]: 40%
IC50 (Entamoeba histolytica): 3.68 µM
viability at 48 h, 3.13 µM (in vitro [4]): 95%
IC50 (HepG2): 79.8 µM

COc1ccc(-c2nnnn2CC(=O)N2N=C(c3ccc(Cl)cc3)CC2c2ccccc2)cc1 (configuration not stated)
Ratio IC50 [1]: 28.76
viability at 48 h, 25 µM (in vitro [2]): 72%
viability at 48 h, 100 µM [3]: 40%
IC50 (Entamoeba histolytica): 3.15 µM
viability at 48 h, 3.13 µM (in vitro [4]): 95%
IC50 (HepG2): 90.6 µM

COc1ccc(-c2nnnn2CC(=O)N2N=C(c3ccc(Cl)cc3)CC2c2ccc(Cl)cc2)cc1 (configuration not stated)
Ratio IC50 [1]: 17.26
viability at 48 h, 25 µM (in vitro [2]): 72%
viability at 48 h, 100 µM [3]: 40%
IC50 (Entamoeba histolytica): 4.65 µM
viability at 48 h, 3.13 µM (in vitro [4]): 95%
IC50 (HepG2): 80.3 µM

COc1ccc(-c2nnnn2CC(=O)N2N=C(c3ccc(Cl)cc3)CC2c2ccc(C)cc2)cc1 (configuration not stated)
Ratio IC50 [1]: 31.28
viability at 48 h, 25 µM (in vitro [2]): 72%
viability at 48 h, 100 µM [3]: 40%
IC50 (Entamoeba histolytica): 2.96 µM
viability at 48 h, 3.13 µM (in vitro [4]): 95%
IC50 (HepG2): 92.6 µM

COc1ccc(-c2nnnn2CC(=O)N2N=C(c3ccc(Cl)cc3)CC2c2ccc(OC)cc2)cc1 (configuration not stated)
Ratio IC50 [1]: >38.02
viability at 48 h, 25 µM (in vitro [2]): 72%
viability at 48 h, 100 µM [3]: 40%
IC50 (Entamoeba histolytica): 2.63 µM
viability at 48 h, 3.13 µM (in vitro [4]): 95%
IC50 (HepG2): > 100 µM

COc1ccc(-c2nnnn2CC(=O)N2N=C(c3ccc(Cl)cc3)CC2c2ccc([N+](=O)[O-])cc2)cc1 (configuration not stated)
Ratio IC50 [1]: 17.68
viability at 48 h, 25 µM (in vitro [2]): 72%
viability at 48 h, 100 µM [3]: 40%
IC50 (Entamoeba histolytica): 4.89 µM
viability at 48 h, 3.13 µM (in vitro [4]): 95%
IC50 (HepG2): 86.5 µM

COc1ccc(-c2nnnn2CC(=O)N2N=C(c3ccc(C)cc3)CC2c2ccccc2)cc1 (configuration not stated)
Ratio IC50 [1]: >83.33
viability at 48 h, 100 µM [5]: ≥ 68%
IC50 (Entamoeba histolytica): 1.2 µM
IC50 (HepG2): > 100 µM

COc1ccc(-c2nnnn2CC(=O)N2N=C(c3ccc(C)cc3)CC2c2ccc(Cl)cc2)cc1 (configuration not stated)
Ratio IC50 [1]: 34.5
viability at 48 h, 25 µM (in vitro [2]): 72%
viability at 48 h, 100 µM [3]: 40%
IC50 (Entamoeba histolytica): 2.84 µM
viability at 48 h, 3.13 µM (in vitro [4]): 95%
IC50 (HepG2): 98 µM

COc1ccc(-c2nnnn2CC(=O)N2N=C(c3ccc(C)cc3)CC2c2ccc(C)cc2)cc1 (configuration not stated)
Ratio IC50 [1]: >116.27
viability at 48 h, 100 µM [5]: ≥ 68%
IC50 (Entamoeba histolytica): 0.86 µM
IC50 (HepG2): > 100 µM

COc1ccc(-c2nnnn2CC(=O)N2N=C(c3ccc(C)cc3)CC2c2ccc(OC)cc2)cc1 (configuration not stated)
Ratio IC50 [1]: >92.59
viability at 48 h, 100 µM [5]: ≥ 68%
IC50 (Entamoeba histolytica): 1.08 µM
IC50 (HepG2): > 100 µM

COc1ccc(-c2nnnn2CC(=O)N2N=C(c3ccc(C)cc3)CC2c2ccc([N+](=O)[O-])cc2)cc1 (configuration not stated)
Ratio IC50 [1]: >38.02
viability at 48 h, 25 µM (in vitro [2]): 72%
viability at 48 h, 100 µM [3]: 40%
IC50 (Entamoeba histolytica): 2.63 µM
viability at 48 h, 3.13 µM (in vitro [4]): 95%
IC50 (HepG2): > 100 µM

O=C(/C=C/c1ccc([N+](=O)[O-])cc1)c1ccc(Cl)cc1
Ratio IC50 [1]: 6.5
viability at 48 h, 25 µM (in vitro [2]): 72%
viability at 48 h, 100 µM [3]: 40%
IC50 (Entamoeba histolytica): 6.18 µM
viability at 48 h, 3.13 µM (in vitro [4]): 95%
IC50 (HepG2): 40.2 µM

O=C(/C=C/c1ccccc1)c1ccc(Cl)cc1
Ratio IC50 [1]: 13.6
viability at 48 h, 25 µM (in vitro [2]): 72%
viability at 48 h, 100 µM [3]: 40%
IC50 (Entamoeba histolytica): 6.96 µM
viability at 48 h, 3.13 µM (in vitro [4]): 95%
IC50 (HepG2): 94.7 µM

COc1ccc(/C=C/C(=O)c2ccc(C)cc2)cc1
Ratio IC50 [1]: >21.01
viability at 48 h, 25 µM (in vitro [2]): 72%
viability at 48 h, 100 µM [3]: 40%
IC50 (Entamoeba histolytica): 4.76 µM
viability at 48 h, 3.13 µM (in vitro [4]): 95%
IC50 (HepG2): > 100 µM

COc1ccc(/C=C/C(=O)c2ccc(Cl)cc2)cc1
Ratio IC50 [1]: 19.05
viability at 48 h, 25 µM (in vitro [2]): 72%
viability at 48 h, 100 µM [3]: 40%
IC50 (Entamoeba histolytica): 5.1 µM
viability at 48 h, 3.13 µM (in vitro [4]): 95%
IC50 (HepG2): 97.2 µM

Cc1ccc(/C=C/C(=O)c2ccccc2)cc1
IC50 (Entamoeba histolytica): 4.38 µM

Cc1ccc(/C=C/C(=O)c2ccc(Cl)cc2)cc1
Ratio IC50 [1]: 17.4
viability at 48 h, 25 µM (in vitro [2]): 72%
viability at 48 h, 100 µM [3]: 40%
IC50 (Entamoeba histolytica): 5.32 µM
viability at 48 h, 3.13 µM (in vitro [4]): 95%
IC50 (HepG2): 92.6 µM

Cc1ccc(C(=O)/C=C/c2ccccc2)cc1
Ratio IC50 [1]: >20.7
viability at 48 h, 25 µM (in vitro [2]): 72%
viability at 48 h, 100 µM [3]: 40%
IC50 (Entamoeba histolytica): 4.83 µM
viability at 48 h, 3.13 µM (in vitro [4]): 95%
IC50 (HepG2): > 100 µM

O=C(/C=C/c1ccc(Cl)cc1)c1ccc(Cl)cc1 [4',4-DICHLOROCHALCONE]
Ratio IC50 [1]: 14.13
viability at 48 h, 25 µM (in vitro [2]): 72%
viability at 48 h, 100 µM [3]: 40%
IC50 (Entamoeba histolytica): 5.86 µM
viability at 48 h, 3.13 µM (in vitro [4]): 95%
IC50 (HepG2): 82.8 µM

Cc1ccc(/C=C/C(=O)c2ccc(C)cc2)cc1 [4,4'-DIMETHYLCHALCONE]
viability at 48 h, 25 µM (in vitro [2]): 72%
viability at 48 h, 100 µM [3]: 40%
IC50 (Entamoeba histolytica): 4.19 µM
viability at 48 h, 3.13 µM (in vitro [4]): 95%
IC50 (HepG2): > 100 µM

O=C(/C=C/c1ccc(Cl)cc1)c1ccccc1 [4-CHLORO CHALCONE]
Ratio IC50 [1]: 13.27
viability at 48 h, 25 µM (in vitro [2]): 72%
viability at 48 h, 100 µM [3]: 40%
IC50 (Entamoeba histolytica): 7.32 µM
viability at 48 h, 3.13 µM (in vitro [4]): 95%
IC50 (HepG2): 97.2 µM

COc1ccc(/C=C/C(=O)c2ccccc2)cc1 [4-METHOXY CHALCONE]
Ratio IC50 [1]: >16.86
viability at 48 h, 25 µM (in vitro [2]): 72%
viability at 48 h, 100 µM [3]: 40%
IC50 (Entamoeba histolytica): 5.93 µM
viability at 48 h, 3.13 µM (in vitro [4]): 95%
IC50 (HepG2): > 100 µM

O=C(/C=C/c1ccccc1)c1ccccc1 [CHALCONE]
Ratio IC50 [1]: >7.78
viability at 48 h, 25 µM (in vitro [2]): 72%
viability at 48 h, 100 µM [3]: 40%
IC50 (Entamoeba histolytica): 12.9 µM
viability at 48 h, 3.13 µM (in vitro [4]): 95%
IC50 (HepG2): > 100 µM

Cc1ncc([N+](=O)[O-])n1CCO [METRONIDAZOLE]
Ratio IC50 [1]: >55.55
viability at 48 h, 3.13 µM (in vitro [4]): 95%
IC50 (HepG2): > 100 µM
